Rows were chosen to be rich in hits. Some 0.58% of all compounds tested hit in one or more screens of this group.
OXTR potentiator: potentiates the human oxytocin receptor response; activation, % at 3 µM; P30559; CHO-OTR cells, Fluo-8 calcium fluorescence, potentiator mode; 0% = oxytocin EC15, 100% = EC100; 320,000 compounds, 0.061% hits; AID 2445;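 active means activation above that plate's cutoff, the mean activation of tested compounds plus 3 SD, cut at about 6.6% in these data, passing the limit was not always enough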;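 further: 100% uses oxytocin at 75 nM as the full agonist control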
Target sequence (P30559 whole entry, looked up): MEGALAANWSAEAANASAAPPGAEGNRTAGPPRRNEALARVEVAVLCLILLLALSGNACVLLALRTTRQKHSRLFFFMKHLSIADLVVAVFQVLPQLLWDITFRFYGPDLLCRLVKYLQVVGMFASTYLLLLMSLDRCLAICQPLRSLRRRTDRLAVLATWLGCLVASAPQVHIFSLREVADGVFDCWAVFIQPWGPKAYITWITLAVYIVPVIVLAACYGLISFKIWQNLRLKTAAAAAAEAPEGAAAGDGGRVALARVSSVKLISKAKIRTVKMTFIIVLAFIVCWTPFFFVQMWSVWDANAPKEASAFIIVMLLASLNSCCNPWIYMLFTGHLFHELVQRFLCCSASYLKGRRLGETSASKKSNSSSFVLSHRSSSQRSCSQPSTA
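assay system = CHO-OTR cells, human receptor | schedule = compound 6 min at room temperature before oxytocin, 100 s read | detection = Fluo-8 intracellular calcium fluorescence, ex 470-495, em 515-575 nm | evaluation = normalized max/min fluorescence ratio, % activation | control set = EC15 oxytocin alone as 0%, 75 nM oxytocin (EC100) as 100%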
OXTR ag: activates the human oxytocin receptor. CHO-OTR cells, Fluo-8 calcium fluorescence; normalized: DMSO 0%, oxytocin 100%. activation, % at 3 µM. 320,000 compounds, 0.32% hits;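 active means activation above the mean of all tested compounds plus 3 SD, cutoff set per screening run, cut at about 20% in these data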;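 further: peak over basal fluorescence ratio from a 100 s FLIPR kinetic read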
V1aR counter: activates human V1a receptor in oxytocin agonist counter-screen | CHO-V1R cells, Fluo-8 calcium fluorescence, agonist mode; 0% DMSO, 100% 3 nM vasopressin | activation, % at 3 µM | 320,000 compounds, 0.25% hits;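 active means activation above the mean activation of all tested compounds plus 3 SD, per screening run, cut at about 20% in these data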;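 further: signal is peak over basal fluorescence ratio across a 100 second FLIPR read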
TRPN1 ag: activates the zebrafish TRPN1 channel; HEK293 zebrafish TRPN1-YFP, Fluo-8 calcium fluorescence; 100% = response to 87 µM carbachol; activation, % at 3 µM; 220,000 compounds, 0.18% hits; AID 1424;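 active means activation above its plate's cutoff, the mean activation of test wells on that plate plus 3 SD, cut at about 19% in these data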;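 further: 0% = DMSO alone and 100% = 87 µM carbachol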
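Material – zebrafish TRPN1-YFP in HEK293 cells · Doses – 3 µM single point · Schedule – dye 1 h 37 °C plus 30 min RT · Signal – Fluo-8 calcium fluorescence, excitation 470-495 nm, emission 515-575 nm · Read-out – % activation versus carbachol response · Control set – carbachol high, DMSO low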
TRPML3 ag: activates the human TRPML3 channel; Q8TDD5; activation, % at 3 µM; HEK293 TRPML3-YFP, Fluo-8 calcium fluorescence; 100% = the carbachol control signal; 220,000 compounds, 0.29% hits;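 active means activation above its plate's cutoff, the mean activation of the plate's test wells plus 3 SD, cut at about 12% in these data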;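 further: 0% = DMSO only wells and 100% = carbachol wells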
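Test system – HEK293 line with stable expression of human TRPML3-YFP channel · Control set – carbachol 87 µM final as high control (100%), DMSO as low control (0%) · Signal – Fluo-8 calcium dye fluorescence, ex 470-495, em 515-575 nm · Incubation – 1-h 37 °C dye load, 5-s basal, 120-s post-compound reads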
OXTR ag confirm: confirmation of human oxytocin receptor agonists. shares compounds with OXTR ag. CHO-OTR cells, Fluo-8 calcium fluorescence, agonist. AID 434963. activation, % at 3 µM. 390 compounds, 20% hits;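 active means mean activation above about 20% derived from the earlier single-dose screen, limit read from the data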;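 further: peak over minimum fluorescence ratio per well during a 100 second FLIPR read; 0% = DMSO alone and 100% = oxytocin high control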
V1aR counter 3x: activates V1a receptor in oxytocin agonist counter-screen; 390 compounds, 10% hits; CHO-V1R cells, Fluo-8 calcium fluorescence; shares compounds with OXTR ag; activation, % at 3 µM;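 active means mean activation over triplicate exceeds the hit threshold set in the earlier primary screen, cut at about 20% in these data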;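 further: peak over basal fluorescence ratio within a 100 second read; 0% = DMSO alone and 100% = 3 nM vasopressin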
* marks the source's active call; other numbers are inactive results; · = no result shown; ! = not active in a repeat.

SMILES | OXTR potentiator | OXTR ag | V1aR counter | TRPN1 ag | TRPML3 ag | OXTR ag confirm | V1aR counter 3x
CN(CC(=O)Nc1cccc(S(=O)(=O)N2CCCC2)c1)CC(=O)Nc1ccc(Cl)c(C(F)(F)F)c1 | -7 | 8 | 7 | · | · | · | ·
O=C(NCc1ccc(OC(F)(F)F)cc1)c1cccc2c1C(=O)c1ccc(N3CCC(Cc4ccccc4)CC3)cc1S2(=O)=O | -2 | 23* | 6 | · | · | 22* | 27*
Cc1cc(C)c2nc(N(CCCN(C)C)C(=O)c3ccc4c(c3)OCCO4)sc2c1 | -17 | 20* | 4 | · | · | 6 | 4
CN(C(=O)COC(=O)CNC(=O)c1cccs1)c1c(N)n(Cc2ccccc2)c(=O)[nH]c1=O | -3 | 1 | 0 | · | · | · | ·
CSc1cccc(NS(=O)(=O)c2ccc3c(c2)CCN3C(C)=O)c1 | -23 | 20* | 17 | · | · | 11 | 10
Cc1ccc(C(=O)NC(=S)NNC(=O)c2ccccc2O)cc1 | -23 | 22* | 11 | · | · | 35* | 30*
O=C(Nc1ccccn1)c1ccc2c(c1)S(=O)(=O)c1ccccc1C2=O | -6 | 2 | 0 | 2 | 1 | · | ·
CC1=NN(c2ccc(Cl)cc2)C(=O)C1C(c1ccccc1O)c1c(C)[nH]n(-c2ccc(Cl)cc2)c1=O (stereo unspecified) | -9 | 20* | 13 | 2 | 1 | 0 | 1
Nc1nc2ccccc2n1Cc1ccc(Cl)c(Cl)c1 | -24 | 25* | 13 | · | · | 6 | 4
CCN(c1ccccc1)S(=O)(=O)c1cc(C(=O)OC2CCOC2=O)ccc1C (stereo unspecified) | -8 | -2 | 1 | · | · | · | ·
NC(=O)C1CN(C(=O)c2cccc(S(=O)(=O)N3CCc4ccccc43)c2)c2ccccc2O1 (stereo unspecified) | -6 | 1 | 5 | · | · | · | ·
CN(C(=O)COC(=O)C1CCN(S(=O)(=O)c2c(Cl)cccc2Cl)CC1)C1CCCCC1 | -18 | 6 | 5 | · | · | · | ·
Fc1ccc(-c2cn3cc(C(F)(F)F)cc(Cl)c3n2)cc1 | -1 | -2 | -1 | -1 | 0 | · | ·
CCCCCCCCCCOC(=O)Cn1c(COc2ccccc2C)[n+](C)c2ccccc21 | -3 | 22* | 1 | · | · | 15 | 16
CCOc1cccc(/C=C2\NC(=S)N(c3ccccc3)C2=O)c1O | -24 | 24* | 12 | 14 | 7 | 8 | 10
O=C1c2cccnc2C(=O)N1Cc1ccc(F)cc1S(=O)(=O)NCc1ccco1 | -9 | 0 | 0 | · | · | · | ·
COc1cccc(NC(=O)Nc2nc(SC(C)(C)C)ns2)c1 | -26 | 23* | 18 | · | · | 13 | 11
CCOC(=O)c1cc2n(c1/N=C/N(C)C)-c1ccccc1C2=O | -11 | 24* | 15 | 1 | 1 | 26* | 33*
CCCOc1ccc(-c2c(C(=O)N/N=C/c3ccc(C)o3)nnn2-c2nonc2N)cc1 | -1 | -1 | 4 | · | · | · | ·
CCOC(=O)N1CCN(C(=O)c2cccc(N3C(=O)NC4CC3(C)Oc3ccc(Cl)cc34)c2)CC1 (stereo unspecified) | -5 | 0 | 1 | · | · | · | ·
CCNC(=S)N(Cc1ccco1)Cc1cc2cc(OCC)ccc2[nH]c1=O | -10 | 0 | 0 | -2 | -1 | · | ·
COc1ccc(CN(C)CC(=O)NC2CCCc3ccccc32)cc1OC (stereo unspecified) | 1 | 1 | 0 | -1 | 0 | · | ·
COC(=O)c1ccc(NC(=O)Nc2ccc([N+](=O)[O-])cc2)cc1 | -16 | 20* | 16 | · | · | 14 | 12
CCC(=O)Nc1cccc(NC(=S)NC(=O)Cc2ccccc2)c1 | -13 | 2 | 4 | 0 | 0 | · | ·
Oc1c(Cl)cc(Cl)cc1CNn1cnnc1 | -13 | 0 | 0 | 0 | 0 | · | ·
SMILES | OXTR potentiator | OXTR ag | V1aR counter | TRPN1 ag | TRPML3 ag | OXTR ag confirm | V1aR counter 3x
CCN(Cc1ccccc1)C(=O)c1ccc2c(=O)n3c(nc2c1)CCC3 | -9 | 0 | 0 | · | · | · | ·
Oc1c(CN2CCCC(C(F)(F)F)C2)cc(Cl)c2ccccc12 (stereo unspecified) | -2 | 0 | 0 | · | · | · | ·
Cc1ccc(Cl)cc1N1CCN(C(=O)C2CCN(S(=O)(=O)c3c(C)nn(C)c3C)CC2)CC1 | -12 | 21* | 16 | 4 | 1 | 12 | 11
CCOc1ccc(Nc2nc(NCC3CCCO3)c3ccccc3n2)cc1 (stereo unspecified) | -26 | 20* | 9 | 0 | 0 | 0 | 3
Cc1ccc2nc(N(CCCN(C)C)C(=O)CCc3ccccc3)sc2c1 | -10 | 23* | 9 | 0 | 2 | 4 | 1
COc1ccccc1C(=O)NNC(=S)NC(=O)c1ccco1 | -6 | 24* | 14 | 1 | 1 | 3 | 7
CCN(CC(=O)NCc1ccc(F)cc1)C(=O)COc1ccccc1[N+](=O)[O-] | -1 | 1 | 0 | · | · | · | ·
O=C1c2ccccc2C(=O)N1Cc1ccc2c(c1)OCO2 | -6 | 0 | 0 | -1 | 0 | · | ·
CCN(CC)C(=O)CSC(Nc1ccc(F)cc1)=C(C#N)C#N | -12 | 8 | 6 | 9 | 5 | · | ·
Cc1cc(C)c2c(=O)n(CC(=O)Nc3ccc(Br)c(C)c3)sc2n1 | -12 | 37* | 20 | 4 | 6 | 10 | 7
Cc1cc(/C=C(\C#N)C(N)=O)c(C)n1-c1ccc(N2CCOCC2)c([N+](=O)[O-])c1 | -6 | 23* | 11 | -1 | 1 | 12 | 19
COc1ccccc1C(=O)N/C(=C\c1cn(S(=O)(=O)N(C)C)c2ccccc12)C(=O)NCCN1CCOCC1 | -7 | -1 | 0 | · | · | · | ·
CCc1cccc(C)c1NC(=O)c1cc(=O)[nH]c2ccc(S(=O)(=O)N3CCOCC3)cc12 | -6 | -1 | 0 | · | · | · | ·
CCCN1C(=O)S/C(=C/c2ccc(N3CCOCC3)o2)C1=O | -4 | 20* | 7 | 10 | 4 | 31* | 55*
CCSc1nsc(NC(=O)Nc2cccc(OC)c2)n1 | -25 | 22* | 13 | · | · | 11 | 11
O=C(CN1CCN(CC(=O)Nc2ccc(OCc3ccccc3)cc2)CC1)Nc1ccc(F)cc1 | -12 | 21* | 15 | 1 | 2 | 9 | 9
COc1cc(/C=C2\Oc3cc(O)ccc3C2=O)ccc1O | -11 | 22* | 12 | · | · | 13 | 21*
O=c1nc(/C=C/c2ccc(-c3ccc(F)cc3)o2)cc(C(F)(F)F)[nH]1 | -10 | 9 | 15 | 1 | 2 | · | ·
COCC(=O)Oc1c(S(=O)(=O)c2ccccc2)c(C)nn1C(C)(C)C | -1 | 1 | 1 | · | · | · | ·

Bioassay records deposited in PubChem BioAssay by The Scripps Research Institute Molecular Screening Center.
